Source: ChEMBL document CHEMBL1944580, “Synthesis of novel sulfonamide-1,2,4-triazoles, 1,3,4-thiadiazoles and 1,3,4-oxadiazoles, as potential antibacterial and antifungal agents. Biological evaluation and conformational analysis studies” (2012)
Converted amounts (≈) assume the structure as drawn.

Tests used:
Staphylococcus aureus [1] = experiment: Antibacterial activity against Staphylococcus aureus ATCC 6538 after 24 hrs by micro dilution method; format: functional; conditions: ATCC 6538, 24 h
Outline: (§1)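 Microdilution MIC in 96-well plates. Bacterial suspensions adjusted in sterile saline to 1.0 × 10^5 CFU/ml, giving 1.0 × 10^4 cfu per well in LB broth. Compounds tested at up to 1 mg/ml. Plates incubated 24 h. MIC taken as the lowest concentration with no visible growth under a binocular microscope. OD at 655 nm was also read against a blank and the positive control. Streptomycin and ampicillin were the positive controls.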

Bacillus cereus [2] = experiment: Antibacterial activity against Bacillus cereus clinical isolate after 24 hrs by micro dilution method; format: functional; outline: as §1
Micrococcus flavus [3] = experiment: Antibacterial activity against Micrococcus flavus ATCC 10240 after 24 hrs by micro dilution method; format: functional; conditions: ATCC 10240, 24 h; outline: as §1
Listeria monocytogenes [4] = experiment: Antibacterial activity against Listeria monocytogenes NCTC 7973 after 24 hrs by micro dilution method; format: functional; conditions: NCTC 7973, 24 h; outline: as §1
Pseudomonas aeruginosa [5] = experiment: Antibacterial activity against Pseudomonas aeruginosa ATCC 27853 after 24 hrs by micro dilution method; format: functional; conditions: ATCC 27853, 24 h; outline: as §1
Enterobacter cloacae [6] = experiment: Antibacterial activity against Enterobacter cloacae human isolate after 24 hrs by micro dilution method; format: functional; outline: as §1
Salmonella typhimurium [7] = experiment: Antibacterial activity against Salmonella Typhimurium ATCC 13311 after 24 hrs by micro dilution method; format: functional, Salmonella enterica subsp. enterica serovar Typhimurium; conditions: Salmonella enterica, ATCC 13311, 24 h; outline: as §1
Escherichia coli [8] = experiment: Antibacterial activity against Escherichia coli ATCC 35210 after 24 hrs by micro dilution method; format: functional; conditions: ATCC 35210, 24 h; outline: as §1
Staphylococcus aureus [9] = experiment: Antibacterial activity against Staphylococcus aureus ATCC 6538 treated for 24 hrs followed by sub-cultivated for 72 hrs by micro dilution method; format: functional
Outline: (§2)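 2 µl from each well was serially subcultured into 100 µl fresh broth per well and incubated a further 72 h. MBC is the lowest concentration with no visible growth, taken as 99.5% killing of the original inoculum. Streptomycin and ampicillin were the positive controls.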

Bacillus cereus [10] = experiment: Antibacterial activity against Bacillus cereus clinical isolate treated for 24 hrs followed by sub-cultivated for 72 hrs by micro dilution method; format: functional; outline: as §2
Micrococcus flavus [11] = experiment: Antibacterial activity against Micrococcus flavus ATCC 10240 treated for 24 hrs followed by sub-cultivated for 72 hrs by micro dilution method; format: functional; outline: as §2
Listeria monocytogenes [12] = experiment: Antibacterial activity against Listeria monocytogenes NCTC 7973 treated for 24 hrs followed by sub-cultivated for 72 hrs by micro dilution method; format: functional; outline: as §2
Pseudomonas aeruginosa [13] = experiment: Antibacterial activity against Pseudomonas aeruginosa ATCC 27853 treated for 24 hrs followed by sub-cultivated for 72 hrs by micro dilution method; format: functional; outline: as §2
Enterobacter cloacae [14] = experiment: Antibacterial activity against Enterobacter cloacae human isolate treated for 24 hrs followed by sub-cultivated for 72 hrs by micro dilution method; format: functional; outline: as §2
Salmonella typhimurium [15] = experiment: Antibacterial activity against Salmonella Typhimurium ATCC 13311 treated for 24 hrs followed by sub-cultivated for 72 hrs by micro dilution method; format: functional, Salmonella enterica subsp. enterica serovar Typhimurium; conditions: Salmonella enterica; outline: as §2
Escherichia coli [16] = experiment: Antibacterial activity against Escherichia coli ATCC 35210 treated for 24 hrs followed by sub-cultivated for 72 hrs by micro dilution method; format: functional; outline: as §2
Talaromyces funiculosus [17] = experiment: Antifungal activity against Penicillium funiculosum ATCC 36839 after 72 hrs by serial dilution method; format: functional; conditions: ATCC 36839, 72 h
Outline: (§3)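 Modified microdilution MIC. Spores were washed from malt agar cultures with sterile 0.85% saline containing 0.1% Tween 80 and adjusted to about 1.0 × 10^5 per 100 µl well in malt broth. Compounds were dissolved in DMSO (1 mg/ml). Plates incubated 72 h at 28 °C. MIC is the lowest concentration with no visible growth under a binocular microscope. Bifonazole and ketoconazole were the references.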

Penicillium ochrochloron [18] = experiment: Antifungal activity against Penicillium ochrochloron ATCC 9112 after 72 hrs by serial dilution method; format: functional; conditions: ATCC 9112, 72 h; outline: as §3
Trichoderma viride [19] = experiment: Antifungal activity against Trichoderma viride IAM 5061 after 72 hrs by serial dilution method; format: functional; conditions: IAM 5061, 72 h; outline: as §3
Aspergillus fumigatus [20] = experiment: Antifungal activity against Aspergillus fumigatus human isolate after 72 hrs by serial dilution method; format: functional; outline: as §3
Aspergillus niger [21] = experiment: Antifungal activity against Aspergillus niger ATCC 6275 after 72 hrs by serial dilution method; format: functional; conditions: ATCC 6275, 72 h; outline: as §3
Aspergillus flavus [22] = experiment: Antifungal activity against Aspergillus flavus ATCC 9643 after 72 hrs by serial dilution method; format: functional; conditions: ATCC 9643, 72 h; outline: as §3
Aspergillus versicolor [23] = experiment: Antifungal activity against Aspergillus versicolor ATCC 11730 after 72 hrs by serial dilution method; format: functional; conditions: ATCC 11730, 72 h; outline: as §3
Fulvia fulva [24] = experiment: Antifungal activity against Fulvia fulva after 72 hrs by serial dilution method; format: functional; outline: as §3
Talaromyces funiculosus [25] = experiment: Antifungal activity against Penicillium funiculosum ATCC 36839 treated for 72 hrs followed by sub-cultivated for 5 days by serial dilution method; format: functional
Outline: (§4)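 MFC obtained after the 72 h, 28 °C malt-broth microdilution (spore inoculum about 1.0 × 10^5 per well, compounds from 1 mg/ml DMSO). 2 µl was serially subcultured into 100 µl broth per well and incubated a further 5 days at 28 °C. MFC is the lowest concentration with no visible growth, taken as 99.5% killing of the original inoculum.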

Penicillium ochrochloron [26] = experiment: Antifungal activity against Penicillium ochrochloron ATCC 9112 treated for 72 hrs followed by sub-cultivated for 5 days by serial dilution method; format: functional; outline: as §4
Trichoderma viride [27] = experiment: Antifungal activity against Trichoderma viride IAM 5061 treated for 72 hrs followed by sub-cultivated for 5 days by serial dilution method; format: functional; outline: as §4
Aspergillus fumigatus [28] = experiment: Antifungal activity against Aspergillus fumigatus human isolate treated for 72 hrs followed by sub-cultivated for 5 days by serial dilution method; format: functional; outline: as §4
Aspergillus niger [29] = experiment: Antifungal activity against Aspergillus niger ATCC 6275 treated for 72 hrs followed by sub-cultivated for 5 days by serial dilution method; format: functional; outline: as §4
Aspergillus flavus [30] = experiment: Antifungal activity against Aspergillus flavus ATCC 9643 treated for 72 hrs followed by sub-cultivated for 5 days by serial dilution method; format: functional; outline: as §4
Aspergillus versicolor [31] = experiment: Antifungal activity against Aspergillus versicolor ATCC 11730 treated for 72 hrs followed by sub-cultivated for 5 days by serial dilution method; format: functional; outline: as §4
Fulvia fulva [32] = experiment: Antifungal activity against Fulvia fulva treated for 72 hrs followed by sub-cultivated for 5 days by serial dilution method; format: functional; outline: as §4

MIC (Staphylococcus aureus [1]) [µM]	MIC (Bacillus cereus [2]) [µM]	MIC (Micrococcus flavus [3]) [µM]	MIC (Listeria monocytogenes [4]) [µM]	MIC (Pseudomonas aeruginosa [5]) [µM]	MIC (Enterobacter cloacae [6]) [µM]	MIC (Salmonella typhimurium [7]) [µM]	MIC (Escherichia coli [8]) [µM]	MIC (Talaromyces funiculosus [17]) [µM]	MIC (Penicillium ochrochloron [18]) [µM]	MIC (Trichoderma viride [19]) [µM]	MIC (Aspergillus fumigatus [20]) [µM]	SMILES	MBC (Staphylococcus aureus [9]) [µM]	MBC (Bacillus cereus [10]) [µM]	MBC (Micrococcus flavus [11]) [µM]	MBC (Listeria monocytogenes [12]) [µM]	MBC (Pseudomonas aeruginosa [13]) [µM]	MBC (Enterobacter cloacae [14]) [µM]	MBC (Salmonella typhimurium [15]) [µM]	MBC (Escherichia coli [16]) [µM]	other results
260 (≈ 100 µg/mL)	260 (≈ 100 µg/mL)	650 (≈ 250 µg/mL)	650 (≈ 250 µg/mL)	650 (≈ 250 µg/mL)	650 (≈ 250 µg/mL)	650 (≈ 250 µg/mL)	650 (≈ 250 µg/mL)	130 (≈ 50 µg/mL)	130 (≈ 50 µg/mL)	70 (≈ 26.9 µg/mL)	130 (≈ 50 µg/mL)	CCCn1c(Cc2cc(OC)c(OC)cc2S(=O)(=O)N(C)C)n[nH]c1=O	390 (≈ 150 µg/mL)	650 (≈ 250 µg/mL)	650 (≈ 250 µg/mL)	780 (≈ 300 µg/mL)	780 (≈ 300 µg/mL)	780 (≈ 300 µg/mL)	650 (≈ 250 µg/mL)	650 (≈ 250 µg/mL)	MIC (Aspergillus niger [21]): 130 µM (≈ 50 µg/mL); MIC (Aspergillus flavus [22]): 130 µM (≈ 50 µg/mL); MIC (Aspergillus versicolor [23]): 130 µM (≈ 50 µg/mL); MIC (Fulvia fulva [24]): 260 µM (≈ 100 µg/mL); MFC (Talaromyces funiculosus [25]): 260 µM (≈ 100 µg/mL); MFC (Penicillium ochrochloron [26]): 390 µM (≈ 150 µg/mL); MFC (Trichoderma viride [27]): 130 µM (≈ 50 µg/mL); MFC (Aspergillus fumigatus [28]): 260 µM (≈ 100 µg/mL); MFC (Aspergillus niger [29]): 260 µM (≈ 100 µg/mL); MFC (Aspergillus flavus [30]): 260 µM (≈ 100 µg/mL); MFC (Aspergillus versicolor [31]): 390 µM (≈ 150 µg/mL); MFC (Fulvia fulva [32]): 260 µM (≈ 100 µg/mL)
390 (≈ 150 µg/mL)	260 (≈ 100 µg/mL)	390 (≈ 150 µg/mL)	390 (≈ 150 µg/mL)	390 (≈ 150 µg/mL)	390 (≈ 150 µg/mL)	390 (≈ 150 µg/mL)	390 (≈ 150 µg/mL)	260 (≈ 100 µg/mL)	130 (≈ 50 µg/mL)	30 (≈ 11.5 µg/mL)	30 (≈ 11.5 µg/mL)	COc1cc(Cc2n[nH]c(=O)n2C(C)C)c(S(=O)(=O)N(C)C)cc1OC	390 (≈ 150 µg/mL)	780 (≈ 300 µg/mL)	390 (≈ 150 µg/mL)	390 (≈ 150 µg/mL)	390 (≈ 150 µg/mL)	390 (≈ 150 µg/mL)	390 (≈ 150 µg/mL)	390 (≈ 150 µg/mL)	MIC (Aspergillus niger [21]): 260 µM (≈ 100 µg/mL); MIC (Aspergillus flavus [22]): 260 µM (≈ 100 µg/mL); MIC (Aspergillus versicolor [23]): 130 µM (≈ 50 µg/mL); MIC (Fulvia fulva [24]): 260 µM (≈ 100 µg/mL); MFC (Talaromyces funiculosus [25]): 260 µM (≈ 100 µg/mL); MFC (Penicillium ochrochloron [26]): 390 µM (≈ 150 µg/mL); MFC (Trichoderma viride [27]): 70 µM (≈ 26.9 µg/mL); MFC (Aspergillus fumigatus [28]): 130 µM (≈ 50 µg/mL); MFC (Aspergillus niger [29]): 390 µM (≈ 150 µg/mL); MFC (Aspergillus flavus [30]): 390 µM (≈ 150 µg/mL); MFC (Aspergillus versicolor [31]): 390 µM (≈ 150 µg/mL); MFC (Fulvia fulva [32]): 260 µM (≈ 100 µg/mL)
